T cell HTS = T cell immune modulators affecting CD8 T cell-vesicle binding | 2C CD8+ T cell-vesicle binding, flow cytometry; hits give low values | response (vesicle binding), % at 7 µM | hit rate 0.068% among 330,000;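 active means response, share of CD8 T cells binding vesicles, and their 90th percentile fluorescence all below set limits, cut at about 80% in these data, passing the limit was not always enough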;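 further: values below 100% mean blocked vesicle binding to the CD8+ T cells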
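Benchmarks: naked versus QL9-loaded vesicles / Assay system: purified 2C TCR transgenic mouse naive CD8+ T cells / Technique: high-throughput flow cytometry with anti-B7-1 and anti-CD8 staining / Timing: Cell–vesicle co-incubation 1.5 h at 37 °C, staining 20 min on ice / Read-out: percent CD8+ FL2 mean versus row control / Probe or stimulus: QL9-loaded Drosophila micro-vesicles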
Mot1-301 SUMO = inhibitors of SUMOylation pathway: yeast Mot1-301 growth rescue. hit rate 1% among 320,000. growth rescue, % at 18.8 µM. AID 2716. S. cerevisiae Mot1-301 growth rescue, ATP luminescence, 38.5C; percent above DMSO median, 100 means doubled;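 active means every valid replicate shows activation above 250% relative to neutral control wells; inactive means the rest, any valid replicate at or below 250%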;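 further: OY570 slx delta 5 strain wells were the positive control but not used for scaling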
HIF activator = HIF pathway transcriptional activation. U2OS HRE-luciferase reporter, luminescence; normalized: DMSO 0%, desferrioxamine 100%. activation, % at 7.5 µM (by protocol). hit rate 0.32% among 300,000. AID 1910;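 active means mean activation of at least 10% of the iron chelator positive control signal, with at least half of replicates also reaching 10%; inconclusive means mean and replicate majority disagree about reaching 10%; inactive means mean and most replicates under 10%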
JMJD2C inh = human JMJD2C demethylase inhibition; Q9H3R0; GST-JMJD2C(1-420) H3K9me3 demethylation, DELFIA europium; inhibition, % at 2.35 µM; hit rate 0.069% among 330,000;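 active means more than half of a compound's replicate wells show inhibition beyond 50%, single wells judged on their own value; inconclusive means some, but no more than half, of replicates pass 50% inhibition; inactive means no replicate passes 50% inhibition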;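 further: signal counts dimethyl H3K9 product captured on neutravidin plate; 0% = median of DMSO wells and 100% = 0.3 times that DMSO median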
Target sequence (Q9H3R0 1-420 limits assumed): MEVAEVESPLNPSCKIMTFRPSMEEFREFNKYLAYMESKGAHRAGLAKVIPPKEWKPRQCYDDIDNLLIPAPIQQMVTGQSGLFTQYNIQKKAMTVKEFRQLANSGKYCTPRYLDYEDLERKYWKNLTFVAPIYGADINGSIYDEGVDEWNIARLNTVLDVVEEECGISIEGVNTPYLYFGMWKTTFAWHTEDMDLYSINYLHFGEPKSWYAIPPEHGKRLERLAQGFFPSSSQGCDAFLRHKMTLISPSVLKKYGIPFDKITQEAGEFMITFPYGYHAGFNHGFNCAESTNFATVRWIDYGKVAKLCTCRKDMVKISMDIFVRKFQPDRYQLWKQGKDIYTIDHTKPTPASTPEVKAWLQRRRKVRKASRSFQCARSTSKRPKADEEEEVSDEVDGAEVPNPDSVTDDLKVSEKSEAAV
* hit, by the source's call; i = inactive; ? = inconclusive; / = not tested or not shown; + = active, no number. Most compounds without a hit are left out; they make up all but 1.4% or so of the library.

SMILES	T cell HTS	Mot1-301 SUMO	HIF activator	JMJD2C inh
Cc1nn(-c2ccccc2)c(C)c1C(=O)OC(C)C(=O)NC1CCCCC1 (centres undefined)	160	14	/	-5
COc1ccc(CN2CCNC(=O)C2CC(=O)NCCc2c[nH]c3ccccc23)c(OC)c1 (centres undefined)	265	524*	0	-2
Cc1ccccc1NC(=O)C1CCCN1S(=O)(=O)c1ccc2c(c1)n(C)c(=O)c(=O)n2C (centres undefined)	916	0	0	1
S=c1[nH]nc(-c2cc(-c3ccccc3)n[nH]2)n1/N=C/C(Br)=C/c1ccccc1	437	539*	8	8
CCN(CC)S(=O)(=O)c1ccc(Cl)c(NC(=O)COC(=O)C2CCCCC2)c1	0.0*	-12	/	4
CC(=O)C[C@H](O)CC(=O)[C@@H]1OC(=O)CCCCC/C=C/Cc2ccccc21	265	0	/	-3
CN(C(=O)COC(=O)c1cc(S(=O)(=O)N2CCCCC2)ccc1Cl)c1ccccc1	382	-5	/	-5
O=C(c1ccc2c(c1)OCO2)N1CCN(c2ccc(C(F)(F)F)cn2)CC1	643	-9	0	5
Cc1ccc(Nc2c(-c3ccc(N(C)C)cc3)nc3ncccn23)cc1	103	328*	1	-4
CN(C)c1ccc(N=Cc2nc(-c3ccccc3)oc2OC(=O)c2ccccc2)cc1	5.7*	9	2	77*
CCC(CC)N1CCN(S(=O)(=O)c2ccc(OC)cc2)CC1	172	13	-1	4
CC(=O)NC1=NN(C(C)=O)C2(CCCC2)S1	397	-6	-1	4
Cc1ccc(-c2nnn(CC(=O)NCCc3ccc4c(c3)OCO4)n2)o1	180	329*	0	1
O=c1oc2ccc3ccccc3c2cc1-c1nnc(-c2ccccc2)o1	224	6	0	1
CSc1cccc(NC(=S)N2CCC(N(C)C3CCCC3)CC2)c1	571	-6	0	-12
Cc1ncc([N+](=O)[O-])n1Cc1cccc(F)c1	72*	352	0	0
COc1cc(/C=C(\NC(=O)c2ccccc2)C(=O)N2CC3CC(C2)c2cccc(=O)n2C3)cc(OC)c1OC (centres undefined)	123	+	0	13
COc1cccc(/C=C/C(=O)c2ccc(C)c([N+](=O)[O-])c2)c1	138	500*	0	-3
Cc1[nH]c2ccccc2c1N=Nc1cccc(C(=O)O)c1	505	9	3	9
Cc1noc(C)c1NC(=O)N(C)C[C@H]1Oc2ccc(NC(=O)Cn3cnnn3)cc2C(=O)N([C@H](C)CO)C[C@@H]1C	i	2	/	66*
C/C(=C\C(=O)OCC(=O)NCc1ccccc1)C(=O)OCC(=O)NCc1ccccc1	192	5	441*	-2
O=C1Nc2ccc(Cl)cc2/C1=C/C1CC=CCC1 (centres undefined)	308	-4	394*	-16
CC(C(=O)Nc1ccc2c(c1)OCO2)N1CCC(N2CCCCC2)CC1 (centres undefined)	i	-11	/	4
CC(C)(C)OC(=O)N1CCN(c2ccc([N+](=O)[O-])cc2)CC1	284	1	-1	17
Nc1cc(=O)[nH]c(SCC(=O)NNC(=O)Cc2ccccc2)n1	291	333*	0	-11
SMILES	T cell HTS	Mot1-301 SUMO	HIF activator	JMJD2C inh
O=[N+]([O-])c1cc(-c2cnc3ccccc3n2)ccc1Oc1ccc(F)cc1	410	0	2	62*
Cc1ccc(C)c(NC(=O)C(OC(=O)c2cnc(C)cn2)c2ccccc2)c1 (centres undefined)	428	4	0	-4
CCn1cc(C(=O)O)c(=O)c2cc(F)c(N3CCN(C(=S)Nc4ccccc4OC)CC3)cc21	88	-6	0	-4
Cc1ccc2cc(CN(C(=O)c3ccncc3)C(C)C)c(=O)[nH]c2c1	363	306*	0	9
CSc1ccc(C(=O)C2CCCN(C(=O)c3ccc4c(c3)OCO4)C2)cc1 (centres undefined)	991	-9	0	-8
O=c1cccc2n1Cc1cc3ccccc3nc1-2	145	-13	3	0
FC(F)(F)c1ccc(-c2nc(=S)[nH][nH]2)cc1	207	272	96*	0
C=CCN(C(=O)c1csnn1)C(C(=O)NC1CCCC1)c1ccccc1F (centres undefined)	411	29	-1	-3
CC(=O)N1c2ccc(S(=O)(=O)NCCc3ccccc3)cc2CC1C (centres undefined)	519	1	18*	2
O=C(O)C1CCC(Cn2c(SCc3cc(=O)n4cc(Cl)ccc4n3)nc3ccsc3c2=O)CC1 (centres undefined)	25*	-19	0	-1
CCOc1ccc(CCNC(=O)CCS(=O)(=O)c2ccc(C)cc2)cc1OCC	0.0*	7	0	-22
O=C(COC(=O)C1CCCCC1)Nc1ccc(S(=O)(=O)N2CCOCC2)cc1	238	-10	-1	-5
O=c1[nH][nH]c(C(F)(F)F)c1C=Nc1ccccc1	509	21	1	-5
Cc1cc(OCCn2ccnc2)cc(C)c1Cl	221	3	-2	1
O=C(O)c1cccc(Cn2c(Cl)c(/C=N/Nc3ccccc3)sc2=O)c1	316	279*	-1	2
CC1CCN(S(=O)(=O)c2ccc3[nH]c(=O)[nH]c3c2)CC1	226	205	-1	58*
CCC(NC(=O)c1ccccc1NC(=O)c1ccccc1)C(=O)O (centres undefined)	27	0	0	1
NC(=O)c1ccc(/C=N/O)[n+](Cc2ccccc2)c1	i	14	0	-9
CCOc1cccc2sc(N(CCN(CC)CC)C(=O)c3cccc(N4C(=O)CCC4=O)c3)nc12	412	290*	0	-1
O=C(Nc1ccccc1)N1CCc2c([nH]c3ccccc23)C1C(F)(F)F (centres undefined)	32*	-5	0	-5
Cc1cccnc1Nc1nc(-c2ccccn2)cs1	512	/	182*	-7
CN(C)CCn1c(SCc2ccccc2C#N)nc2c(sc3ccccc32)c1=O	179	12	2	9
CCCOc1ccc(N2CC(C(=O)NC3=NCCS3)CC2=O)cc1 (centres undefined)	170	-1	-1	1
Cc1cc(C(=O)COC(=O)c2ccc(O)cc2)c(C)n1CC1CCCO1 (centres undefined)	320	1	1	-4
COc1ccccc1-c1coc2c(CN3CCC(C)CC3)c(O)ccc2c1=O	0	0	-56	-8
SMILES	T cell HTS	Mot1-301 SUMO	HIF activator	JMJD2C inh
COc1ccccc1N1CCN(C(=O)C2CCN(S(=O)(=O)c3ccccc3F)CC2)CC1	274	-2	/	/
O=C(NC1CCCC1)c1cc(-c2cccs2)on1	517	1	32*	0
O=S(=O)(CCSc1nc2ccccc2s1)c1nc2ccccc2s1	657	-5	13*	-50
CC(NC(=O)c1cc2c(s1)CS(=O)(=O)C2)c1ccccc1 (centres undefined)	402	12	125*	-2
COc1cc(/C=C(/C#N)C(=O)Nc2ccccc2)ccc1OCc1ccc(C(=O)O)cc1	280	1	0	8
Cc1cccc(C)c1NC(=O)CSc1nc(COc2ccccc2)nc2ccccc12	250	-6	0	6

Screening results as filed in PubChem BioAssay.
